# Test results from ChEMBL document CHEMBL3272090, “A new type of anticonvulsant: 1-aryl-3-oxotetrahydroisoquinolines” (J Med Chem, 1977).
# Calls of active or inactive are those of the source.
# Legend:
# [1] = Protective index, ratio of ED50 for neurotoxicity in po dosed mouse by rotarod test to ED50 for anticonvulsant activity in po dosed mouse assessed as protection against maximal electroshock-induced seizures; format: toxicity, organism-based; settings: in vivo, read-out: Ratio ED50
# Method in brief: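 Index calculated as rotarod ED50 divided by MES ED50, both from mice dosed perorally in Tween suspension 3 h before testing.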
# [2] = tested on: Mus musculus; assay: Anticonvulsant activity in po dosed mouse assessed as protection against maximal electroshock-induced seizures pretreated for 3 hrs; format: functional
# Method in brief: (§1)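 Mice given compound perorally as a Tween suspension 3 h before maximal electroshock seizure testing (Swinyard method). Median effective dose with 95% confidence limits by Litchfield–Wilcoxon; doses up to 300 mg/kg examined.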
# [3] = Acute toxicity in po dosed mouse assessed as mortality after 24 hrs; format: organism-based; settings: in vivo
# [4] = tested on: Mus musculus; assay: Neurotoxicity in po dosed mouse by rotarod test; format: toxicity, organism-based; settings: in vivo
# Method in brief: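 Mice dosed perorally with Tween suspension 3 h before rotarod testing for neurotoxicity. Median effective dose with 95% confidence limits by Litchfield–Wilcoxon method.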
# [5] = tested on: Mus musculus; assay: Anticonvulsant activity in mouse assessed as protection against pentylenetetrazole-induced convulsion at 300 mg/kg, po pretreated for 3 hrs; format: functional, organism-based; set-up: dose 300 mg/kg
# Method in brief: (§2)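 Peroral dosing in mice as Tween suspension, 3 h before pentylenetetrazole threshold test (Orloff method). Activity taken as a rise in threshold PTZ dose of at least 50% versus saline-pretreated controls.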
# [6] = tested on: Mus musculus; assay: Anticonvulsant activity in po dosed mouse assessed as protection against pentylenetetrazole-induced convulsion pretreated for 3 hrs; format: functional; method in brief: as §2
# [7] = tested on: Mus musculus; assay: Anticonvulsant activity in mouse assessed as protection against maximal electroshock-induced seizures at 300 mg/kg, po pretreated for 3 hrs; format: functional, organism-based; set-up: dose 300 mg/kg; method in brief: as §1
SMILES,selectivity ratio [1],ED50 [2] [mg/kg],LD50 at 24 h [3] [mg/kg],ED50 [4] [mg/kg],Activity [5],ED50 [6] [mg/kg],Activity [7]
CCCNCC(=O)Nc1ccc(C2NC(=O)Cc3ccccc32)cc1 (configuration not stated),24,20.6,2000,490,–,–,–
O=C1Cc2ccccc2C(c2ccc(NC(=O)NCc3ccccc3)cc2)N1 (configuration not stated),> 7,275,> 2000,> 2000,inactive,–,–
CCCNCC(=O)Nc1ccc(C2NC(=O)C(C)c3ccccc32)cc1 (configuration not stated),15,–,> 1600,340,–,100,–
O=C(CCCN1CCCC1)Nc1ccc(C2NC(=O)Cc3ccccc32)cc1 (configuration not stated),> 9,215,> 2000,> 2000,inactive,–,–
CC1(C)C(=O)NC(c2ccccc2N)c2ccccc21 (configuration not stated),> 9,110,> 1000,> 1000,–,–,–
CCCNCC(=O)Nc1ccccc1C1NC(=O)Cc2ccccc21 (configuration not stated),> 11,180,> 2000,> 2000,–,300,–
CCCCNCC(=O)Nc1ccc(C2NC(=O)C(C)(C)c3ccccc32)cc1 (configuration not stated),14,23.5,> 2000,335,inactive,–,–
Cl.Nc1ccc(C2NC(=O)Cc3ccccc32)cc1 (configuration not stated),5,19,795,95,–,50,–
CC(C)NCC(=O)Nc1ccc(C2NC(=O)Cc3ccccc32)cc1 (configuration not stated),26,–,> 1000,270,–,–,–
CCN(CC)CC(=O)Nc1ccc(C2NC(=O)C(C)(C)c3ccccc32)cc1 (configuration not stated),15,90,1600,1300,inactive,–,–
CC1(C)C(=O)NC(c2ccc(N)cc2)c2ccccc21 (configuration not stated),12,20,> 1600,240,–,100,–
O=C1NC(=O)C(c2ccccc2)(c2ccccc2)N1 [PHENYTOIN],15,5.2,> 1000,79.5,–,26,–
O=C1Cc2ccccc2C(c2ccccc2)N1 (configuration not stated),7,105,1060,730,inactive,–,–
Nc1ccc(Cl)c(C2NC(=O)Cc3ccccc32)c1Cl (configuration not stated),–,–,> 1000,> 1000,inactive,–,inactive
O=C(CN1CCOCC1)Nc1ccc(C2NC(=O)Cc3ccccc32)cc1 (configuration not stated),> 29,55,> 1600,> 1600,inactive,–,–
CC(C)C1C(=O)NC(c2ccc(NC(=O)CCCN3CCCC3)cc2)c2ccccc21 (configuration not stated),–,–,> 1000,86,inactive,–,inactive

SMILES,selectivity ratio [1],ED50 [2] [mg/kg],LD50 at 24 h [3] [mg/kg],ED50 [4] [mg/kg],Activity [5],ED50 [6] [mg/kg],Activity [7]
CCNCC(=O)Nc1ccc(C2NC(=O)Cc3ccccc32)cc1 (configuration not stated),51,–,> 1600,520,–,–,–
CCCNCC(=O)Nc1ccc(C2NC(=O)C(C)(C)c3ccccc32)cc1 (configuration not stated),14,–,> 1600,435,–,–,–
CC1C(=O)NC(c2ccc(N)cc2)c2ccccc21 (configuration not stated),10,26,> 2000,250,–,100,–
CC(C)NCC(=O)Nc1ccc(C2NC(=O)C(C)(C)c3ccccc32)cc1 (configuration not stated),59,–,> 2000,1600,–,100,–
CC1(C)C(=O)NC(c2ccc(NC(=O)CN3CCOCC3)cc2)c2ccccc21 (configuration not stated),> 20,78,2000,> 1600,–,300,–
CNCC(=O)Nc1ccc(C2NC(=O)C(C)(C)c3ccccc32)cc1 (configuration not stated),24,–,> 2000,600,inactive,–,–
CCCNCC(=O)Nc1ccc(C2NC(=O)C(C(C)C)c3ccccc32)cc1 (configuration not stated),2.5,19.6,600,50,inactive,–,–
CC1(C)C(=O)NC(c2ccc(NC(=O)CN3CCCCC3)cc2)c2ccccc21 (configuration not stated),> 36,62,> 2000,> 2000,inactive,–,–
Nc1ccccc1C1NC(=O)Cc2ccccc21 (configuration not stated),7,140,> 2000,940,inactive,–,–
CC(C)C1C(=O)NC(c2ccc(N)cc2)c2ccccc21 (configuration not stated),18,20,> 1600,358,–,20,–
Cc1ccc2c(c1)C(c1ccc(N)cc1)NC(=O)C2(C)C (configuration not stated),15,70,> 1600,1030,–,300,–
CC1(C)C(=O)NC(c2ccc(NC(=O)CN)cc2)c2ccccc21 (configuration not stated),13,32.5,> 1000,420,inactive,–,–
CCCCN(CCCC)CC(=O)Nc1ccc(C2NC(=O)C(C)(C)c3ccccc32)cc1 (configuration not stated),10,62,> 2000,600,inactive,–,–
CCNCC(=O)Nc1ccc(C2NC(=O)C(C)(C)c3ccccc32)cc1 (configuration not stated),–,–,> 2000,760,–,–,inactive
O=C(CN1CCCCC1)Nc1ccc(C2NC(=O)Cc3ccccc32)cc1 (configuration not stated),–,–,> 2000,> 2000,–,300,inactive
CNCC(=O)Nc1ccc(C2NC(=O)Cc3ccccc32)cc1 (configuration not stated),12,–,600,270,–,–,–
